Source: PubChem (several laboratories)
A selection: hits, their analogues and other compounds. The true share with any hit is near 1.8%.
NSD2 inh = blocks human histone methyltransferase NSD2; inhibition, % at 12.5 µM; O96028; NSD2 peptide methylation, AlphaScreen, 120 min; AID 743445; 0.54% of 310,000 active; in the data active = inhibition above about 50%
CASP6 VEID inh = inhibitors of human caspase-6; P55212; purified caspase-6, Z-VEID-R110 cleavage fluorescence; inhibition, % at 12.5 µM; 0.53% of 350,000 active;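 active = mean inhibition across replicates at least about 35%, with every replicate also reaching that limit, limit read from the data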;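 also: 0% = median of neutral control wells and 100% = no fluorescence left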
Target sequence (P55212 24-179 limits assumed): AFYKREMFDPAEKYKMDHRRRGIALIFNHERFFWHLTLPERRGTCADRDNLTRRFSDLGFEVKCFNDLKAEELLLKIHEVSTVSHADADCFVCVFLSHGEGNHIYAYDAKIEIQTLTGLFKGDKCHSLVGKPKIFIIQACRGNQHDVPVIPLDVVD
Target sequence (P55212 194-293 limits assumed): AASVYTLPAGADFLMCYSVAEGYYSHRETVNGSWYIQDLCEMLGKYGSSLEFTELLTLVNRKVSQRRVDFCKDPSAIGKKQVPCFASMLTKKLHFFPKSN
LEDGF integ inh = blocks HIV-1 LEDGF/p75-dependent DNA integration; TR-FRET IN-LEDGF/p75 DNA integration, Eu/Cy5; inhibition, % at 3.7 µM; 0.64% of 370,000 active;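 active = inhibition above the screen-wide mean plus 3 SD, cut at about 13% in these data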;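 also: signal is the Cy5 over europium emission ratio at 671 and 618 nm; 0% = plate median of compound wells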
UHRF1 MBD2 ctr = UHRF1 methyl-DNA binding inhibition; Q96T88; UHRF1 binding to methylated oligo, TR-FRET; inhibition, % at 4.4 µM; 0.75% of 370,000 active; AID 687016;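 also: UHRF1 SRA domain binding a hemimethylated CpG hairpin DNA probe; 0% = median of test compound wells and 100% = reference inhibitor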
MBD2 DNA inh = inhibitors of human MBD2 binding to methylated oligonucleotide. Q9UBB5. TR-FRET. inhibition, % at 4.4 µM. 0.31% of 370,000 active; in the data active = inhibition above about 13%
Target sequence (Q9UBB5 whole entry, looked up): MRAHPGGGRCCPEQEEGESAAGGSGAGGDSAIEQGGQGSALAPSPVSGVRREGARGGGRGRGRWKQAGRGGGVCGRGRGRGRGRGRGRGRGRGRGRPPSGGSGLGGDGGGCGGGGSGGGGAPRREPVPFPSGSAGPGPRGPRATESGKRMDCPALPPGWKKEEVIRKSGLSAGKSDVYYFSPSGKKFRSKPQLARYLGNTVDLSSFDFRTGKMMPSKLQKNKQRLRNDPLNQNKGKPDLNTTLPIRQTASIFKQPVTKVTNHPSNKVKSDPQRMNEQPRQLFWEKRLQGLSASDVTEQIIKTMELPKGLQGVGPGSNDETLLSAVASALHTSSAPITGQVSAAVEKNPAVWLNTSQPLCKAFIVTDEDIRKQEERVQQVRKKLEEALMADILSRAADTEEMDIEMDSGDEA
TDP2 inh = TDP2 (human) inhibition, absorbance primary screen; recombinant TDP2, T5PNP hydrolysis, p-nitrophenol absorbance 415 nm; 0.34% of 370,000 active; O95551; AID 720702; inhibition, % at 12.8 µM;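 active = inhibition above the mean of all tested compounds plus 3 SD, set per campaign, cut at about 25% in these data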;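 also: 0% = DMSO with enzyme and 100% = buffer with substrate but no TDP2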
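System: recombinant human TDP2 / Amount: 120 nM TDP2 per well / Also added: 5 mM T5PNP chromogenic substrate / Doses: 12.8 µM single point, 1% DMSO / Incubation: 2 h at 37 °C / Detection: p-Nitrophenol epi absorbance / Evaluation: % inhibition relative to enzyme-containing and enzyme-free wells / Repeats: singlicate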
UHRF1 DNA bind = UHRF1 methyl-oligo binding inhibition as MBD2 counter-screen; shares compounds with MBD2 DNA inh; UHRF1 binding to methylated oligonucleotide, TR-FRET; inhibition, % at 4.4 µM; 25% of 1,000 active;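 also: UHRF1 SRA domain binding a labeled hemimethylated CpG hairpin DNA; 0% = vehicle only and 100% = reference inhibitor with vehicle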
MBD2 confirm = confirmation of human MBD2-DBD methylated oligonucleotide binding inhibitors; 26% of 1,000 active; inhibition, % at 4.4 µM; TR-FRET MBD2-DBD binding to methylated oligonucleotide; shares compounds with MBD2 DNA inh; AID 720531; in the data active = inhibition above about 14%
An asterisk follows results filed as active; / = not tested or not shown. Rule as the data show it, unless noted: active = inhibition above about 21%; inactive = the rest.

SMILES | NSD2 inh | CASP6 VEID inh | LEDGF integ inh | UHRF1 MBD2 ctr | MBD2 DNA inh | TDP2 inh | UHRF1 DNA bind | MBD2 confirm
O=C(O)Cc1ccc(C(=O)CSc2ccccc2)s1 | 23 | 49* | 7 | 2 | 0 | 5 | / | /
O=C1C=CC(=O)N1c1ccccc1N1C(=O)C=CC1=O | 6 | -2 | 8 | 0 | 3 | 7 | / | /
CCCc1nc2ccc(C)cn2c1Cc1ccsc1 | / | 2 | -2 | 22* | 16* | 3 | 10 | 7
CCCNC(=O)[C@@H]1[C@@H](CO)[C@@H]2Cn3c(cccc3=O)[C@H]1N2C(=O)C1CCCC1 | / | 0 | / | / | / | / | / | /
Cc1noc(C)c1NC(=O)N(C)C[C@@H]1OCc2ccccc2-c2ccccc2C(=O)N([C@H](C)CO)C[C@@H]1C | / | -2 | / | / | / | / | / | /
CCNC(=O)C[C@H]1CC[C@@H]2[C@@H](COc3ccc(NC(=O)C4CCOCC4)cc3C(=O)N2C)O1 | / | 0 | / | / | / | / | / | /
Cc1c(OCC(=O)N2C[C@H]3C[C@@H](C2)c2cccc(=O)n2C3)ccc2c3c(c(=O)oc12)CCCC3 | / | 0 | 4 | 0 | -2 | -14 | / | /
CCOCc1nnc(NC(=O)CS(=O)(=O)c2ccc(C)cc2)s1 | -4 | / | -3 | 26* | 0 | 8 | / | /
CC1Sc2ccccc2N(Cc2ccc(OC(F)(F)F)cc2)C1=O (centres undefined) | -4 | 1 | -1 | 17 | 26* | -1 | 5 | 5
O=C(COC(=O)CNC(=O)c1ccc(Cl)cc1)Nc1ccc(Cl)cc1C(F)(F)F | 1 | / | 4 | 1 | 61* | 6 | 9 | 1
COc1cc(-c2ccc3c(=O)c4ccccc4n(C)c3c2)cc(OC)c1OC | / | 3 | -2 | 10 | 1 | 9 | / | /
C/C(=N\NC(=O)c1nc2ccccn2c1C)c1cccc([N+](=O)[O-])c1 | -3 | 2 | 0 | 0 | 58* | 8 | 4 | 3
CO[C@@H]1CN(C)C(=O)c2cc(NC(=O)C3CC3)ccc2OC[C@H](C)N(Cc2nccs2)C[C@@H]1C | / | 3 | / | / | / | / | / | /
C[C@H]1CN([C@@H](C)CO)C(=O)c2cc(NS(=O)(=O)c3ccccc3)ccc2O[C@@H]1CN(C)C(=O)Nc1cccc2ccccc12 | / | -2 | / | / | / | / | / | /
COc1cc2c(cc1OC)CC(C(=O)NCc1ccccc1)NC2 (centres undefined) | -3 | -1 | 0 | 0 | 17* | 13 | 9 | 3
COC(=O)C[C@@H]1CC[C@@H]2[C@H](COc3ccc(NC(=O)c4ccc(OC)cc4)cc3C(=O)N2C)O1 | / | -2 | / | / | / | / | / | /
CCOC(=O)c1c(NC(=O)C2CCCO2)sc(C(N)=O)c1C (centres undefined) | 0 | / | 0 | -2 | -4 | -5 | / | /
NC(=O)C1=C(N)c2ccccc2C1c1ccccc1 (centres undefined) | 1 | 5 | -5 | 1 | 32* | -5 | 2 | 1
C[C@@H]1CCCCO[C@H](CN(C)C(=O)C2CCCCC2)[C@H](C)CN([C@H](C)CO)C(=O)c2cc(NC(=O)CCC(F)(F)F)ccc2O1 | / | -1 | / | / | / | / | / | /
CCCN1CNC(=S)N(c2ccc(C)cc2C)C1 | -3 | -4 | 1 | -1 | -5 | 7 | / | /
COc1ccc(CN2C(=O)C(CC(=O)NCCN3CCOCC3)CC(C(=O)N(C)C)=C2C)cc1 (centres undefined) | / | -2 | 5 | 1 | -5 | 2 | / | /
CCCCCN(C(=O)CCC(=O)OCC(=O)N(C)C1CCCCC1)c1c(N)n(CCCC)c(=O)[nH]c1=O | 2 | -3 | -2 | 4 | 7 | -16 | / | /
COc1ccc(NS(=O)(=O)c2cc(OC)ccc2OC)cc1 | 50 | 9 | -3 | 3 | 0 | 2 | / | /
O=C([C@H]1[C@H](CO)[C@H]2Cn3c(cccc3=O)[C@@H]1N2CC1CCCC1)N1CCOCC1 | / | 0 | / | / | / | / | / | /
CSC1SCC2C(=O)N(C)C(C(C)C)C(=O)OCC(NC(=O)c3cnc4ccccc4n3)C(=O)NC(C)C(=O)N(C)C1C(=O)N(C)C(C(C)C)C(=O)OCC(NC(=O)c1cnc3ccccc3n1)C(=O)NC(C)C(=O)N2C (centres undefined) | -1 | -1 | -51 | -35 | 95* | 4 | / | /
SMILES | NSD2 inh | CASP6 VEID inh | LEDGF integ inh | UHRF1 MBD2 ctr | MBD2 DNA inh | TDP2 inh | UHRF1 DNA bind | MBD2 confirm
CC(=O)N1CCc2cc(Br)cc(S(=O)(=O)N3CCC(C(=O)O)CC3)c21 | 22 | 39* | -5 | 4 | 2 | -12 | / | /
CCCCn1nnnc1C(CCc1ccccc1)N1CCN(C/C=C/c2ccccc2)CC1 (centres undefined) | / | -1 | -10 | 19 | 15* | -13 | 12 | 4
Cc1ccc2nc(-c3ccco3)c(Cc3ccsc3)n2c1 | / | 8 | -1 | 23* | 7 | 4 | / | /
COc1ccc(N2CCN(C(=O)CNC(=O)Cn3cnc4sc(C)c(C)c4c3=O)CC2)cc1 | 39 | 2 | 1 | 0 | 86* | 17 | 2 | 4
COC(=O)c1ccc(=O)n(CC(=O)c2ccc(Cl)cc2)c1 | -2 | -1 | 1 | 27* | 3 | 2 | / | /
CC(C)CC#Cc1ccc([C@@H]2[C@H]3CN(C(=O)Cc4ccccc4)CC(=O)N3[C@H]2CO)cc1 | / | 1 | / | / | / | / | / | /
Oc1ccc(/C=N/Nc2cc(N3CCCC3)nc(N3CCCC3)n2)cc1 | 7 | / | 2 | -6 | -1 | 0 | / | /
COc1ccc(CC(=O)Nc2cccc(S(=O)(=O)N3CCCCC3)c2)cc1 | -3 | 1 | 1 | -2 | 40* | 7 | 2 | 2
COc1ccc(S(=O)(=O)NCc2ccncc2)cc1NC(=O)c1ccccc1 | -2 | -3 | 4 | 33* | 16* | 19 | 5 | 2
CC(=O)c1ccc(OC2(C)CCN(Cc3cc4ccccc4[nH]3)C2)cc1 (centres undefined) | 3 | -2 | -2 | 9 | 13* | 4 | 5 | 2
COc1ccccc1CNC(=O)C[C@H]1CC[C@H]2[C@H](COc3ccc(NS(=O)(=O)c4ccc(C)cc4)cc3C(=O)N2C)O1 | / | 0 | -1 | 1 | 18* | 7 | 5 | 6
COc1ccc(NC(=O)C(F)(OC)C(F)(F)F)c(OC)c1 (centres undefined) | -1 | 55* | 3 | -1 | 0 | 7 | / | /
O=C(NC(=S)Nc1nc(-c2ccc(Br)cc2)cs1)c1cccnc1 | -1 | / | 2 | -3 | 16* | 3 | 6 | 1
C[C@H]1CN([C@@H](C)CO)S(=O)(=O)c2ccc(C#CC3CCCC3)cc2O[C@@H]1CN(C)Cc1cccnc1 | / | -3 | / | / | / | / | / | /
CC(C)c1ccc(/C=C/C(=O)NC2=NCCS2)cc1 | -3 | / | / | / | / | / | / | /
Cc1ccc2nc(-c3cccc(Cl)c3)c(Cc3ccsc3)n2c1 | / | -4 | -1 | 20 | 13* | 2 | 9 | 5
Cn1c(SCC(=O)N2CCOCC2)nnc1-c1ccncc1 | -5 | 0 | 0 | -1 | 1 | -5 | / | /
